Experimental data: ChEMBL document CHEMBL1671867, “Novel polymyxin derivatives carrying only three positive charges are effective antibacterial agents” (Antimicrob Agents Chemother, 2008)
Values after ≈ are worked out from the molar mass of the structure shown. Each block holds one compound with its values, some of them ahead of it.

What was measured:
Assay type in all cases: functional
[1] = system: Escherichia coli; assay: Ratio of the MIC for Escherichia coli ATCC 25992 in the absence of NAB7061 to MIC for Escherichia coli ATCC 25992 in the presence of 4 ug/ml of NAB7061
[2] = system: Klebsiella pneumoniae; assay: Antibacterial activity against Klebsiella pneumoniae ATCC 13883 by Etest method in presence of NAB7061
How it was run: (§1)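 MICs of the antibiotic taken from E-strips on Mueller-Hinton agar, run both with and without peptide. […] Inoculum was prepared per the strip manufacturer, matching CLSI M2-A9.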

[3] = system: Klebsiella pneumoniae; assay: Antibacterial activity against Klebsiella pneumoniae ATCC 13883 by Etest method in presence of 1 ug/ml NAB7061; how it was run: as §1
[4] = system: Enterobacter cloacae; assay: Antibacterial activity against Enterobacter cloacae ATCC 23355 […] by Etest method in presence of 4 ug/ml NAB7064
[5] = system: Escherichia coli; assay: Antibacterial activity against Escherichia coli IH3080 by Etest method in presence of 4 ug/ml NAB7064
[6] = system: Escherichia coli; assay: Antibacterial activity against Escherichia coli IH3080 by Etest method in presence of 2 ug/ml NAB7062
[7] = system: Klebsiella pneumoniae; assay: Antibacterial activity against Klebsiella pneumoniae ATCC 13883 by Etest method in presence of 4 ug/ml NAB7061; how it was run: as §1
[8] = system: Klebsiella pneumoniae; assay: Ratio of the MIC for Klebsiella pneumoniae ATCC 13883 in the absence of NAB7061 to MIC for Klebsiella pneumoniae ATCC 13883 in the presence of 4 ug/ml of NAB7061
[9] = system: Escherichia coli; assay: Ratio of the MIC for Escherichia coli IH3080 in the absence of NAB7061 to MIC for Escherichia coli IH3080 in the presence of 4 ug/ml of NAB7061
[10] = system: Klebsiella pneumoniae; assay: Antibacterial activity against Klebsiella pneumoniae ATCC 13883 by Etest method; how it was run: as §1
[11] = system: Escherichia coli; assay: Antibacterial activity against Escherichia coli ATCC 25992 by Etest method
How it was run: (§2)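 E-strip MIC on Mueller-Hinton agar without added peptide; inoculum per manufacturer, matching CLSI M2-A9.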

[12] = system: Escherichia coli; assay: Antibacterial activity against Escherichia coli IH3080 by Etest method; how it was run: as §2
[13] = system: Enterobacter cloacae; assay: Antibacterial activity against Enterobacter cloacae ATCC 23355 by Etest method; how it was run: as §2
[14] = system: Enterobacter cloacae; assay: Ratio of the MIC for Enterobacter cloacae ATCC 23355 in the absence of NAB7061 to MIC for Enterobacter cloacae ATCC 23355 […] in the presence of 4 ug/ml of NAB7061
[15] = system: Escherichia coli; assay: Antibacterial activity against Escherichia coli ATCC […] by Etest method in presence of 1 ug/ml NAB7061
[16] = system: Klebsiella pneumoniae; assay: Antibacterial activity against Klebsiella pneumoniae ATCC 13883 by Etest method in presence of 2 ug/ml NAB7061; how it was run: as §1
[17] = system: Enterobacter cloacae; assay: Antibacterial activity against Enterobacter cloacae ATCC 23355 […] by Etest method in presence of NAB7061
[18] = system: Enterobacter cloacae; assay: Antibacterial activity against Enterobacter cloacae ATCC 23355 […] by Etest method in presence of 2 ug/ml NAB7062
[19] = system: Escherichia coli; assay: Antibacterial activity against Escherichia coli ATCC […] by Etest method in presence of 2 ug/ml NAB7062
[20] = system: Escherichia coli; assay: Antibacterial activity against Escherichia coli ATCC […] by Etest method in presence of NAB7061
[21] = system: Escherichia coli; assay: Antibacterial activity against Escherichia coli IH3080 by Etest method in presence of NAB7061
[22] = system: Enterobacter cloacae; assay: Antibacterial activity against Enterobacter cloacae ATCC 23355 […] by Etest method in presence of 1 ug/ml NAB7061
[23] = system: Escherichia coli; assay: Antibacterial activity against Escherichia coli IH3080 by Etest method in presence of 1 ug/ml NAB7061
[24] = system: Escherichia coli; assay: Antibacterial activity against Escherichia coli ATCC […] by Etest method in presence of 4 ug/ml NAB7064
[25] = system: Acinetobacter baumannii; assay: Antibacterial activity against Acinetobacter baumannii ATCC 19606 by Etest method in presence of 1 ug/ml NAB739
[26] = system: Acinetobacter baumannii; assay: Antibacterial activity against Acinetobacter baumannii F264 by Etest method in presence of 0.5 ug/ml NAB739
[27] = system: Pseudomonas aeruginosa; assay: Antibacterial activity against Pseudomonas aeruginosa ATCC 27853by Etest method in presence of 0.5 ug/ml NAB739; how it was run: as §1
[28] = system: Acinetobacter baumannii; assay: Antibacterial activity against Acinetobacter baumannii ATCC 19606 by Etest method in presence of NAB739
[29] = system: Pseudomonas aeruginosa; assay: (§3) Antibacterial activity against Pseudomonas aeruginosa ATCC 27853by Etest method in presence of […] NAB739
[30] = system: Acinetobacter baumannii; assay: (§4) Antibacterial activity against Acinetobacter baumannii ATCC 19606 by Etest method in presence of […] NAB739
[31] = system: Acinetobacter baumannii; assay: Antibacterial activity against Acinetobacter baumannii ATCC 19606 by Etest method
[32] = system: Pseudomonas aeruginosa; assay: Antibacterial activity against Pseudomonas aeruginosa ATCC 27853by Etest method in presence of 2 ug/ml NAB739
[33] = system: Pseudomonas aeruginosa; assay: Antibacterial activity against Pseudomonas aeruginosa ATCC 27853by Etest method; how it was run: as §1
[34] = system: Acinetobacter baumannii; assay: Antibacterial activity against Acinetobacter baumannii F264 by Etest method; how it was run: as §2
[35] = system: Acinetobacter baumannii; assay: Antibacterial activity against Acinetobacter baumannii F264 by Etest method in presence of 1 ug/ml NAB739
[36] = system: Acinetobacter baumannii; assay: (§5) Antibacterial activity against Acinetobacter baumannii F264 by Etest method in presence of […] NAB739
[37] = system: Acinetobacter baumannii; assay: Antibacterial activity against Acinetobacter baumannii F264 by Etest method in presence of NAB739
[38] = system: Acinetobacter baumannii; assay: as §4; remark: listed apart in the source
[39] = system: Pseudomonas aeruginosa; assay: Antibacterial activity against Pseudomonas aeruginosa ATCC 27853by Etest method in presence of 1 ug/ml NAB739; how it was run: as §1
[40] = system: Pseudomonas aeruginosa; assay: as §3; remark: listed apart in the source
[41] = system: Acinetobacter baumannii; assay: as §5; remark: listed apart in the source
[42] = system: Acinetobacter baumannii; assay: Antibacterial activity against Acinetobacter baumannii ATCC 19606 by Etest method in presence of 0.5 ug/ml NAB739

Compound: CC[C@H]1OC(=O)[C@H](C)[C@@H](O[C@H]2C[C@@](C)(OC)[C@@H](O)[C@H](C)O2)[C@H](C)[C@@H](O[C@@H]2O[C@H](C)C[C@H](N(C)C)[C@H]2O)[C@](C)(O)C[C@@H](C)C(=O)[C@H](C)[C@@H](O)[C@]1(C)O [ERYTHROMYCIN]
Ratio [1]: 32
MIC [2]: ≤ 0.143 µg/mL
MIC [3]: 4 µg/mL
MIC [4]: 1.5 µg/mL
MIC [5]: 0.38 µg/mL
MIC [6]: 2 µg/mL
MIC [7]: 0.5 µg/mL
Ratio [8]: 24
Ratio [9]: 32
MIC [10]: 24 µg/mL (≈ 32.7 µM)
MIC [11]: 32 µg/mL (≈ 43.6 µM)
MIC [12]: 16 µg/mL (≈ 21.8 µM)
MIC [13]: 64 µg/mL (≈ 87.2 µM)
Ratio [14]: 21
MIC [15]: 6 µg/mL
MIC [16]: 2 µg/mL
MIC [17]: 0.375 µg/mL
MIC [18]: 8 µg/mL
MIC [19]: 2 µg/mL
fractional inhibitory concentration index (FICI) [20]: 0.188
MIC [21]: 0.25 µg/mL
MIC [22]: 48 µg/mL
MIC [23]: 4 µg/mL
MIC [24]: 0.75 µg/mL

MIC [25]: 1 µg/mL
MIC [26]: 3 µg/mL
MIC [27]: > 256 µg/mL
MIC [29]: > 256 µg/mL
MIC [30]: 32 µg/mL
MIC [31]: > 256 µg/mL
MIC [32]: 192 µg/mL
MIC [33]: > 256 µg/mL
MIC [34]: > 256 µg/mL
MIC [35]: 1 µg/mL
MIC [36]: 12 µg/mL
MIC [38]: 12 µg/mL
MIC [39]: > 256 µg/mL
MIC [40]: > 256 µg/mL
MIC [41]: 32 µg/mL
MIC [42]: 4 µg/mL
Compound: CC(=O)O[C@H]1C[C@@]2(C)[C@@H](C[C@@H](O)[C@H]3[C@@]4(C)CC[C@@H](O)[C@@H](C)[C@@H]4CC[C@@]32C)/C1=C(\CCC=C(C)C)C(=O)O [FUSIDIC ACID]
fractional inhibitory concentration index (FICI) [28]: <=0.172
fractional inhibitory concentration index (FICI) [37]: <=0.172

Compound: CN[C@H](CC(C)C)C(=O)N[C@H]1C(=O)N[C@@H](CC(N)=O)C(=O)N[C@H]2C(=O)N[C@H]3C(=O)N[C@H](C(=O)N[C@H](C(=O)O)c4cc(O)cc(O)c4-c4cc3ccc4O)[C@H](O)c3ccc(c(Cl)c3)Oc3cc2cc(c3O[C@@H]2O[C@H](CO)[C@@H](O)[C@H](O)[C@H]2O[C@H]2C[C@](C)(N)[C@H](O)[C@H](C)O2)Oc2ccc(cc2Cl)[C@H]1O [VANCOMYCIN]
MIC [25]: 1 µg/mL
MIC [26]: 3 µg/mL
MIC [27]: > 256 µg/mL
fractional inhibitory concentration index (FICI) [28]: <=0.156
MIC [29]: > 256 µg/mL
MIC [30]: 64 µg/mL
MIC [31]: > 256 µg/mL
MIC [32]: > 256 µg/mL
MIC [33]: > 256 µg/mL
MIC [34]: > 256 µg/mL
MIC [35]: 1 µg/mL
MIC [36]: 16 µg/mL
fractional inhibitory concentration index (FICI) [37]: <=0.188
MIC [38]: 8 µg/mL
MIC [39]: > 256 µg/mL
MIC [40]: > 256 µg/mL
MIC [41]: 256 µg/mL
MIC [42]: 3 µg/mL

MIC [2]: ≤ 0.167 µg/mL
MIC [3]: 24 µg/mL
MIC [4]: 0.19 µg/mL
MIC [5]: 1.5 µg/mL
MIC [6]: 12 µg/mL
MIC [7]: 2 µg/mL
MIC [10]: 64 µg/mL (≈ 128 µM)
MIC [11]: 256 µg/mL (≈ 511 µM)
MIC [12]: 128 µg/mL (≈ 256 µM)
MIC [13]: 48 µg/mL (≈ 95.9 µM)
MIC [15]: 16 µg/mL
MIC [16]: 12 µg/mL
MIC [17]: 0.293 µg/mL
MIC [18]: 8 µg/mL
MIC [19]: 4 µg/mL
MIC [21]: 0.146 µg/mL
MIC [22]: 24 µg/mL
MIC [23]: 16 µg/mL
MIC [24]: 1.5 µg/mL
Compound: C/C(=C\C(=O)OCCCCCCCCC(=O)O)C[C@@H]1OC[C@H](C[C@@H]2O[C@H]2[C@@H](C)[C@H](C)O)[C@@H](O)[C@H]1O [MUPIROCIN]
Ratio [1]: 64
Ratio [8]: 24
Ratio [9]: 64
Ratio [14]: 250
fractional inhibitory concentration index (FICI) [20]: 0.127
